Assay results taken from ChEMBL document CHEMBL1134656, “Synthesis and antitumor activity of conjugates of muramyldipeptide, normuramyldipeptide, and desmuramylpeptides with acridine/acridone derivatives” (2001).

Legend:
[1] = Half-lethal concentration against COLO,HCC2998,HCT116,SK-MEL-2 cell lines.; assay type: functional, Homo sapiens
Summary of the method: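 NCI in vitro human tumor cell line screen. After a 24 h drug-free incubation, compounds were added at five 10-fold dilutions, with a maximum of 10^-4 M (test range 10^-4 to 10^-8 M). Cells were exposed for 2 days. Growth was read from the change in protein-stain optical density, and the half-lethal concentration (LC50) was derived for each cell line.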

Cancer cell lines = assay: Cell kill activity against cancer cell lines; No; assay type: functional, cell-based; conditions: Homo sapiens
[2] = system: Panel (Carcinoma cell lines); assay: sc score: subcutaneous implants. measured as in vivo hollow fiber assay in minimum of 12 human cancer cell lines; assay type: functional
[3] = system: Panel (Carcinoma cell lines); assay: ip score (intraperitoneal implants) measured as in vivo hollow fiber assay in minimum of 12 human cancer cell lines; assay type: functional

Row | Compound | MID log LC50 [1] [M] | cell kill activity (Cancer cell lines) | Subcut score [2] | Ip score [3]
1 | CC(=O)N[C@@H]1[C@H](OCc2ccccc2)O[C@@H](CO)[C@@H](O)[C@@H]1OCC(=O)N[C@@H](C)C(=O)N[C@H](CCC(=O)NCCCNc1c2ccccc2nc2cccc([N+](=O)[O-])c12)C(N)=O | -4.97 | No cell kill activity | 2 | 2
2 | CC(=O)N[C@@H]1[C@H](OCc2ccccc2)O[C@@H](CO)[C@@H](O)[C@@H]1OC(C)C(=O)N[C@@H](C)C(=O)N[C@H](CCC(=O)NCCNCCNc1c2ccccc2nc2cccc([N+](=O)[O-])c12)C(N)=O (stereo partly specified) | -4.56 | No cell kill activity | 4 | 2
3 | CC(=O)N[C@@H]1[C@H](OCc2ccccc2)O[C@@H](CO)[C@@H](O)[C@@H]1OC(C)C(=O)N[C@@H](C)C(=O)N[C@H](CCC(=O)NCCCCNc1c2ccccc2nc2cccc([N+](=O)[O-])c12)C(N)=O (stereo partly specified) | -5.49 | – | 12 | 4
4 | CC(=O)N[C@@H]1[C@H](OCc2ccccc2)O[C@@H](CO)[C@@H](O)[C@@H]1OCC(=O)N[C@@H](C)C(=O)N[C@H](CCC(=O)NCCCCCNc1c2ccccc2nc2cccc([N+](=O)[O-])c12)C(N)=O | -5.82 | – | 8 | 16
5 | CC(=O)N[C@@H]1[C@H](OCc2ccccc2)O[C@@H](COC(=O)CCCCCNc2ccc([N+](=O)[O-])c3nc4ccc(O)cc4c(O)c23)[C@@H](O)[C@@H]1OC(C)C(=O)N[C@@H](C)C(=O)N[C@H](CCC(N)=O)C(=O)OCc1ccccc1 (stereo partly specified) | -4.23 | – | – | –
6 | CC(=O)N[C@@H]1[C@H](OCc2ccccc2)O[C@@H](CO)[C@@H](O)[C@@H]1OCC(=O)N1CCC[C@H]1C(=O)N[C@H](CCC(=O)NCCCCCNc1c2ccccc2nc2cccc([N+](=O)[O-])c12)C(N)=O | -5.51 | – | 0 | 14
7 | CC(=O)N[C@@H]1[C@H](OCc2ccccc2)O[C@@H](COC(=O)CCNc2c3ccccc3nc3cccc([N+](=O)[O-])c23)[C@@H](O)[C@@H]1OC(C)C(=O)N[C@@H](C)C(=O)N[C@H](CCC(N)=O)C(=O)OCc1ccccc1 (stereo partly specified) | -4.42 | – | – | –
8 | COC(=O)[C@@H](CCC(N)=O)NC(=O)[C@@H](NC(=O)C(C)O[C@H]1[C@H](O)[C@H](COC(=O)CCCCCCCCCCNC(=O)c2ccc([N+](=O)[O-])c3c(O)c4ccccc4nc23)O[C@@H](OCc2ccccc2)[C@H]1NC(C)=O)C(C)C (stereo partly specified) | -4.25 | – | – | –
9 | CC(=O)N[C@@H]1[C@H](OCc2ccccc2)O[C@@H](CO)[C@@H](O)[C@@H]1OCC(=O)N[C@@H](C)C(=O)N[C@H](CCC(=O)NCCCCNc1c2ccccc2nc2cccc([N+](=O)[O-])c12)C(N)=O | -4.26 | – | 2 | 4
10 | CC(=O)N[C@@H]1[C@H](OCc2ccccc2)O[C@@H](CO)[C@@H](O)[C@@H]1OC(C)C(=O)N[C@H](C(=O)N[C@H](CCC(=O)NCCCCNc1c2ccccc2nc2cccc([N+](=O)[O-])c12)C(N)=O)C(C)C (stereo partly specified) | -4.17 | – | 2 | 32
